Measurements published in ChEMBL document CHEMBL4689842, “EUbOPEN Chemogenomics Library wave 1” (2021).

Tested on: U2OS
Assay: Multiplex assay against U2OS
Assay type: toxicity, cell-based
Conditions: human
Summary of the method: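 On a CQ1 microscope at 37°C and 5% CO2, live cells were imaged after compound addition. They had been stained at seeding with Hoechst33342, BioTracker Green Microtubule Cytoskeleton Dye, MitoTracker Red and Annexin V Alexa Fluor 680. CellPathfinder machine-learning gating assigned cells to Hoechst high-intensity objects or normal cells, normal cells to healthy, pyknosed or fragmented nuclei, and pyknosed cells to mitotic or apoptotic. Tubulin, mitochondrial-mass and membrane-permeability phenotypes are per cents of healthy-nucleus cells.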

[1] = 12 h, 1 µM, compound concentration 1 uM, replicate 1
[2] = 12 h, 1 µM, compound concentration 1 uM, replicate 2
[3] = 12 h, 10 µM, compound concentration 10 uM, replicate 1
[4] = 12 h, 10 µM, compound concentration 10 uM, replicate 2
[5] = 24 h, 1 µM, compound concentration 1 uM, replicate 1
[6] = 24 h, 1 µM, compound concentration 1 uM, replicate 2
[7] = 24 h, 10 µM, compound concentration 10 uM, replicate 1
[8] = 24 h, 10 µM, compound concentration 10 uM, replicate 2
[9] = 48 h, 1 µM, compound concentration 1 uM, replicate 1
[10] = 48 h, 1 µM, compound concentration 1 uM, replicate 2
[11] = 48 h, 10 µM, compound concentration 10 uM, replicate 1
[12] = 48 h, 10 µM, compound concentration 10 uM, replicate 2

## Cl.O=c1c2cccn2c2ccccc2n1CCCN1CCC(c2ccc(Cl)cc2)CC1
[1]
  Population Apoptotic (%): 53%
  Population Fragmented Nuclei (%): 8%
  Population Healthy Nuclei (%): 77%
  Population Hoechst High Intensity Objects (%): 7%
  Population Membrane Permeable-Phenotype (%): 2%
  Population Mitochondria Different-Phenotype (%): 55%
  Population Mitotic Cells (%): 46%
  Population Normal (%): 92%
  Population Pyknosed Nuclei (%): 14%
  Population Tubulin-Different-Phenotype (%): 39%
  Total Cell Count: 233
[2]
  Population Apoptotic (%): 60%
  Population Fragmented Nuclei (%): 16%
  Population Healthy Nuclei (%): 73%
  Population Hoechst High Intensity Objects (%): 8%
  Population Membrane Permeable-Phenotype (%): 0%
  Population Mitochondria Different-Phenotype (%): 56%
  Population Mitotic Cells (%): 40%
  Population Normal (%): 91%
  Population Pyknosed Nuclei (%): 9%
  Population Tubulin-Different-Phenotype (%): 30%
  Total Cell Count: 119
[3]
  Population Apoptotic (%): 81%
  Population Healthy Nuclei (%): 58%
  Population Hoechst High Intensity Objects (%): 8%
  Population Membrane Permeable-Phenotype (%): 61%
  Population Mitotic Cells (%): 18%
  Population Normal (%): 91%
  Population Pyknosed Nuclei (%): 20%
  Population Tubulin-Different-Phenotype (%): 99%
  Total Cell Count: 201
[4]
  Population Apoptotic (%): 78%
  Population Fragmented Nuclei (%): 21%
  Population Healthy Nuclei (%): 57%
  Population Hoechst High Intensity Objects (%): 11%
  Population Membrane Permeable-Phenotype (%): 74%
  Population Mitochondria Different-Phenotype (%): 98%
  Population Mitotic Cells (%): 21%
  Population Normal (%): 89%
  Population Pyknosed Nuclei (%): 21%
  Population Tubulin-Different-Phenotype (%): 98%
  Total Cell Count: 58
[5]
  Population Apoptotic (%): 55%
  Population Fragmented Nuclei (%): 9%
  Population Healthy Nuclei (%): 73%
  Population Hoechst High Intensity Objects (%): 4%
  Population Membrane Permeable-Phenotype (%): 0%
  Population Mitochondria Different-Phenotype (%): 45%
  Population Mitotic Cells (%): 44%
  Population Normal (%): 95%
  Population Pyknosed Nuclei (%): 16%
  Population Tubulin-Different-Phenotype (%): 26%
  Total Cell Count: 300
[6]
  Population Apoptotic (%): 25%
  Population Fragmented Nuclei (%): 16%
  Population Healthy Nuclei (%): 70%
  Population Hoechst High Intensity Objects (%): 7%
  Population Membrane Permeable-Phenotype (%): 2%
  Population Mitochondria Different-Phenotype (%): 38%
  Population Mitotic Cells (%): 75%
  Population Normal (%): 92%
  Population Pyknosed Nuclei (%): 13%
  Population Tubulin-Different-Phenotype (%): 19%
  Total Cell Count: 147
[7]
  Population Apoptotic (%): 88%
  Population Fragmented Nuclei (%): 21%
  Population Healthy Nuclei (%): 45%
  Population Hoechst High Intensity Objects (%): 6%
  Population Membrane Permeable-Phenotype (%): 76%
  Population Mitochondria Different-Phenotype (%): 96%
  Population Mitotic Cells (%): 11%
  Population Normal (%): 93%
  Population Pyknosed Nuclei (%): 33%
  Population Tubulin-Different-Phenotype (%): 100%
  Total Cell Count: 229
[8]
  Population Apoptotic (%): 87%
  Population Fragmented Nuclei (%): 14%
  Population Healthy Nuclei (%): 64%
  Population Hoechst High Intensity Objects (%): 7%
  Population Membrane Permeable-Phenotype (%): 72%
  Population Mitochondria Different-Phenotype (%): 98%
  Population Mitotic Cells (%): 12%
  Population Normal (%): 92%
  Population Pyknosed Nuclei (%): 20%
  Population Tubulin-Different-Phenotype (%): 98%
  Total Cell Count: 65
[9]
  Population Apoptotic (%): 51%
  Population Fragmented Nuclei (%): 6%
  Population Healthy Nuclei (%): 82%
  Population Hoechst High Intensity Objects (%): 4%
  Population Membrane Permeable-Phenotype (%): 2%
  Population Mitochondria Different-Phenotype (%): 17%
  Population Mitotic Cells (%): 48%
  Population Normal (%): 95%
  Population Pyknosed Nuclei (%): 10%
  Population Tubulin-Different-Phenotype (%): 11%
  Total Cell Count: 287
[10]
  Population Apoptotic (%): 62%
  Population Fragmented Nuclei (%): 18%
  Population Healthy Nuclei (%): 70%
  Population Hoechst High Intensity Objects (%): 5%
  Population Membrane Permeable-Phenotype (%): 4%
  Population Mitochondria Different-Phenotype (%): 24%
  Population Mitotic Cells (%): 37%
  Population Normal (%): 94%
  Population Pyknosed Nuclei (%): 11%
  Population Tubulin-Different-Phenotype (%): 18%
  Total Cell Count: 131
[11]
  Population Apoptotic (%): 87%
  Population Fragmented Nuclei (%): 18%
  Population Healthy Nuclei (%): 28%
  Population Hoechst High Intensity Objects (%): 12%
  Population Membrane Permeable-Phenotype (%): 84%
  Population Mitochondria Different-Phenotype (%): 100%
  Population Mitotic Cells (%): 12%
  Population Normal (%): 87%
  Population Pyknosed Nuclei (%): 53%
  Population Tubulin-Different-Phenotype (%): 100%
  Total Cell Count: 318
[12]
  Population Apoptotic (%): 88%
  Population Fragmented Nuclei (%): 16%
  Population Healthy Nuclei (%): 46%
  Population Hoechst High Intensity Objects (%): 10%
  Population Membrane Permeable-Phenotype (%): 67%
  Population Mitochondria Different-Phenotype (%): 97%
  Population Mitotic Cells (%): 11%
  Population Normal (%): 89%
  Population Pyknosed Nuclei (%): 36%
  Population Tubulin-Different-Phenotype (%): 97%
  Total Cell Count: 74
